High-throughput results from PubChem.
In the library only some 1% were active in any assay of this set; here they are far more common.
XBP1 UPR activ – activators of adaptive arm of unfolded protein response (XBP1) | CHO-XBP1 luciferase reporter, IRE1-XBP1 UPR activation, luminescence; percent of tunicamycin response, DMSO as zero | activation, % at 20 µM | 330,000 compounds, 0.33% hits;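 active means versus positive control, 20 µM dose yields 30% or more activation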;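 further: 100% = tunicamycin at 10 µg/mL and 0% = DMSO only wells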
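Material: IRE1-XBP1 luciferase reporter CHO line / Quantity: one thousand reporter cells per well / Buffer or medium: F12 with 10% serum / Compound: 20 µM single concentration, DMSO 1% / Times: 6 h treatment, 37 °C / Detection: Steady-Glo luciferase glow luminescence, 10 min after reagent addition / Benchmarks: tunicamycin high, DMSO low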
T cell modulator – T cell immune modulators affecting CD8 T cell-vesicle binding | 2C CD8+ T cell-vesicle binding, flow cytometry; stronger effect = lower value | response (vesicle binding), % at 7 µM | 330,000 compounds, 0.068% hits;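 active means response, share of CD8 T cells binding vesicles, and their 90th percentile fluorescence all below set limits, cut at about 80% in these data, passing the limit was not always enough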;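 further: values below 100% mean blocked vesicle binding to the CD8+ T cells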
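Benchmarks: naked versus QL9-loaded vesicles / Assay system: purified 2C TCR transgenic mouse naive CD8+ T cells / Technique: high-throughput flow cytometry with anti-B7-1 and anti-CD8 staining / Timing: Cell–vesicle co-incubation 1.5 h at 37 °C, staining 20 min on ice / Read-out: percent CD8+ FL2 mean versus row control / Probe or stimulus: QL9-loaded Drosophila micro-vesicles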
CHOP UPR activ – activators of apoptotic arm of unfolded protein response (CHOP). CHO-CHOP luciferase reporter, UPR activation, luminescence; percent of tunicamycin response over DMSO baseline. activation, % at 10 µM. 330,000 compounds, 0.34% hits. AID 449763;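 active means at 10 µM dose, activation of 40% or more, normalized to positive control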;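 further: 100% = tunicamycin at 10 µg/mL and 0% = DMSO alone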
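System: CHO-CHOP luciferase reporter cell line | Buffer or medium: F12 medium containing 10% fetal bovine serum | Doses: One dose, 10 µM in 0.5% DMSO | Times: 6 h compound exposure at 37 °C after overnight seeding | Signal: Luciferase luminescence | Read-out: % activation vs tunicamycin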
B2AR ag – agonists of human beta-2 adrenergic receptor inducing internalization; P07550; Am2.2-beta2AR cells, FAP receptor internalization, flow cytometry; response, % (concentration not given with the values); 340,000 compounds, 0.43% hits; AID 504454;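 active means response above a set limit, near 3 SD of response in nonfluorescent compounds, cut at about 42% in these data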
Target sequence (P07550 whole entry, looked up): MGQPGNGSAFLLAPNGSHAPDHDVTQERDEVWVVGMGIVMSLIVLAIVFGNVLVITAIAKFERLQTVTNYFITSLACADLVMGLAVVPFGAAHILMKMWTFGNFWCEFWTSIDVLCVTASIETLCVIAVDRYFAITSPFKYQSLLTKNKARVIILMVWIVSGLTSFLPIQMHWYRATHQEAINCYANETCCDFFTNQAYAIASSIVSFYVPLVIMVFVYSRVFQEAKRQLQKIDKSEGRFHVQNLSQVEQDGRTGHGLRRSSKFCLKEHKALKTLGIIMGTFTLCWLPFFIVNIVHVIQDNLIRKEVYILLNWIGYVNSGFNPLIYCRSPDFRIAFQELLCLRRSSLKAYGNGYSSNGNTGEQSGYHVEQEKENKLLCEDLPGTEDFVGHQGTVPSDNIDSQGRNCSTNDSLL
B2AR ag CP1 – human beta-2 adrenergic receptor agonism, cherry pick; percent response (surface receptor), % at 10 µM; shares compounds with B2AR ag; 1,100 compounds, 25% hits; Am2.2-beta2AR cells, FAP surface receptor, flow cytometry; stronger effect = lower value;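 active means surface receptor percent response at or below 58%, roughly 3 SD from nonfluorescent compounds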
B2AR FAP counter – counter-screen for beta-2AR agonists: fluorescence in Am2.2 cells; shares compounds with B2AR ag; FAP fluorogen flow cytometry, fluorescence counterscreen; stronger effect = lower value; calls only at 10 µM; 1,100 tested, under 10 active; AID 588765;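 active means percent response below a set limit in fluorescence channel 1 and below 50% in channel 8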
* hit, by the source's call; i = inactive; x = no result shown; + = active, no number.

SMILES	XBP1 UPR activ	T cell modulator	CHOP UPR activ	B2AR ag	B2AR ag CP1	B2AR FAP counter
CCOc1ccc(S(=O)(=O)N(CC)CC)cc1NC(=O)c1ccc(N2CCCC2=O)cc1	-4	254	0	2	x	x
Cc1ccccc1-c1nc2c3ccccc3nc(=S)n2[nH]1	x	316	x	7	119	i
Cc1cnc(NC(=O)c2nn(C)cc2[N+](=O)[O-])s1	-3	x	2	1	x	x
Cc1ccc(C(=O)CC(=O)c2ccccc2)cc1	0	160	7	-4	x	x
Cc1cc(C)cc(NC(=O)C(OC(=O)c2sccc2C)c2ccccc2)c1 (stereo unspecified)	-1	359	4	64*	95	i
CC1(C)CC(=O)c2sc(NS(=O)(=O)c3ccc([N+](=O)[O-])cc3)nc2C1	-5	300	-1	-2	x	x
CCCCn1c(=N)n(CC(=O)c2ccc(Br)s2)c2ccccc21	4	100	1	82*	0.9*	i
COc1ccccc1-c1csc(-n2ncc(C#N)c2N)n1	3	210	4	84*	73	i
COc1ccc(C2C(C#N)=C(N)Oc3c2sc2nc(C)cc(C)c32)cc1 (stereo unspecified)	-2	262	0	80*	43*	i
Cc1ccc(C(=O)OCC(=O)Nc2nc(-c3ccccc3)cs2)cc1NC(=O)c1ccco1	9	68	3	54*	38*	i
O=C(CCSc1ccccc1)Nc1ccc(S(=O)(=O)Nc2ncccn2)cc1	4	159	1	5	x	x
COc1ccc(OC)c(N=c2oc3c(OC)cccc3cc2C(=O)NCc2ccco2)c1	1	500	3	3	x	x
O=C(NCCNc1ccc([N+](=O)[O-])cc1)c1ccccc1Br	-4	296	-1	46*	105	i
Cn1c(CNc2nc(-c3ccccc3)cs2)nnc1SCC(=O)N1CCc2ccccc21	-3	158	1	46*	73	i
CC1CCCN(c2ccc(C(=O)NCc3ccccc3)cn2)C1 (stereo unspecified)	19	241	6	1	x	x
Cc1ccc(NC(=O)C(c2ccccc2)c2ccccc2)c(O)c1	-2	162	0	48*	104	i
CC(C)c1nnc(NC(=O)CCS(=O)(=O)Cc2ccccc2)s1	-3	400	0	7	x	x
Cc1ccc2c(c1)C(=O)N(CCCCO)C2=O	-3	164	0	84*	100	i
Cc1ccc(NC(=O)c2ccccc2)cc1	3	546	3	-3	x	x
Nc1ccccc1C(=O)NCc1ccco1	-2	146	-1	2	x	x
CC(C)CCN(C(=O)c1ccc(N2CCCC2=O)cc1)c1c(N)n(Cc2ccccc2)c(=O)[nH]c1=O	-1	221	0	-5	x	x
CCOC(=O)c1c(NC(=O)CC(C)C)sc(C(C)=O)c1C	0	308	0	-21	x	x
CC(C)(C)c1ccc(-n2nc(C#N)c(Cl)cc2=O)cc1	-10	x	-9	52*	22*	+
O=[N+]([O-])c1cc(-c2cnc3ccccc3n2)ccc1Oc1ccc(F)cc1	-1	410	5	-10	x	x
O=C(Nc1ccccc1)c1ccc(NCC2CCCO2)c(S(=O)(=O)N2CCOCC2)c1 (stereo unspecified)	-1	230	-1	-8	x	x
SMILES	XBP1 UPR activ	T cell modulator	CHOP UPR activ	B2AR ag	B2AR ag CP1	B2AR FAP counter
COc1cc(/C=C2\C(=O)ON=C2c2ccccc2)cc(Cl)c1O	-3	236	20	-92	x	x
COc1ccc(C2/C(=C(/O)c3ccc4c(c3)CC(C)O4)C(=O)C(=O)N2CCN2CCOCC2)cc1OC (stereo unspecified)	-1	x	-1	-5	x	x
Cc1ccc(S(=O)(=O)NCC(=O)Nc2ccc3c(c2)OCO3)cc1	6	161	-1	5	x	x
Cc1ccc(NC(=O)COC(=O)COc2ccc3ccc(=O)oc3c2)cc1[N+](=O)[O-]	0	538	-1	-3	x	x
CC(C)N1CCc2[nH]c(=S)[nH]c(=O)c2C1	-2	128	-2	-1	x	x
CCCCNc1c(-c2ccc(SC3CCCCC3)c(OC)c2)nc2ccc(C)cn12	-3	254	1	21	x	x
CCCN1C(=O)C(=O)c2cc(C)ccc21	16	270	2	13	x	x
O=C(Oc1c(CN2CCOCC2)cc(Cl)c2cccnc12)c1ccccc1Cl	19	103	40	4	113	i
CCn1nc(NS(=O)(=O)c2ccc(NC(C)=O)cc2)c2cc3ccccc3nc21	-2	495	-2	53*	101	i
Cc1ccc(N2C(=O)Nc3ccccc3C2(O)C(=O)NCCCOC(C)C)cc1C (stereo unspecified)	-3	362	2	-1	x	x
Cc1ccc(C)c(NC(=S)c2ccc3ccccc3n2)c1	2	319	4	-2	x	x
Cc1nn(-c2ccccc2)c2[nH]c(=O)cc(C(F)(F)F)c12	3	281	-1	2	x	x
COC(=O)c1cc(Cl)c(NS(=O)(=O)c2ccccc2)cc1OC	-1	358	1	10	x	x
O=C(COC(=O)CNC(=O)c1ccc2c(c1)OCO2)Nc1ncc(Cl)cc1Cl	-3	229	-2	6	x	x
COc1cc2c(cc1OC)CN(C(=O)c1sccc1C)CC2	3	290	4	-5	x	x
CCCCNC(=O)O[C@@H]1C[C@H]2CCCC(=O)N3CC[C@@H](C1)[C@@H]23	1	233	2	-5	x	x
Cc1ccc2nc(C)cc(C(=O)OCC(=O)c3ccc(Cl)c([N+](=O)[O-])c3)c2c1	-1	316	4	53*	109	i
COc1cccc(CNC(=O)c2cccnc2Sc2ccc(C)cc2C)c1	-4	363	3	-6	x	x
COc1ccccc1OCc1ccc(C(=O)Nc2ccccc2F)cc1	-2	233	3	11	x	x
O=C1/C(=C/c2ccccc2)CN(C(=O)CCN2CCOCC2)C/C1=C\c1ccccc1	x	x	x	14	x	x
Cc1ccnc(NC(=O)c2ccc([N+](=O)[O-])o2)c1	4	467	0	49*	93	i
CNc1nc(-c2c(C)[nH]c3ccc(OC)cc23)cs1	5	176	0	60*	94	i
